Screening data as filed in PubChem.
NR2E3 ag-1 – NR2E3 agonists in two-hybrid cells, primary screen, cell-based, luminescence, CHO-S, Gal4-NCOR/VP16-NR2E3. Photoreceptor-specific nuclear receptor (Homo sapiens), Q9Y5X4. luciferase. inhibition of corepressor binding, % at 3.98 µM. 360,000 compounds, 0.35% hits;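 active = inhibition above the mean of all tested compounds plus 3 SD, cut at about 70% in these data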;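 also: 0% = DMSO with NR2E3 transfected cells and 100% = cells lacking NR2E3 construct; higher means lower luciferase signal from less NR2E3 corepressor binding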
Target sequence (Q9Y5X4 whole entry, looked up, the tested form may be a part): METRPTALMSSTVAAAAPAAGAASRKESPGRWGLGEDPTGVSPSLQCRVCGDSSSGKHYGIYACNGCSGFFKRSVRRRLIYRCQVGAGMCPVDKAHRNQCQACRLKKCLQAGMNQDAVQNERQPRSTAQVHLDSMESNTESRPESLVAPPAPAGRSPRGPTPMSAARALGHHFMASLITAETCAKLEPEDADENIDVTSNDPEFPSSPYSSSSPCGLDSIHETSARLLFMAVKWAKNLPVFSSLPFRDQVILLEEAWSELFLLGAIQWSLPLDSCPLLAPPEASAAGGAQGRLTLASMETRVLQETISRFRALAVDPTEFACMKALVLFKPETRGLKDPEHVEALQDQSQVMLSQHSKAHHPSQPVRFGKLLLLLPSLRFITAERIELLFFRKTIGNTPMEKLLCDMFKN
697 NFkB inh – inhibitors of PMA/ionomycin-induced NF-kB reporter, 697 cells, primary screen, B-cell NF-kB inhibitor project, cell-based, luminescence, uHTS; 697 B-cell NF-kB luciferase reporter, 16 h; inhibition, % at 4 µM; 330,000 compounds, 0.33% hits; AID 435022, 2010; in the data active = inhibition above about 35%
MPTP block – mitochondrial permeability transition pore inhibitors, primary screen, biochemical, isolated mouse mitochondria, absorbance; Ca2+ swelling absorbance, 30 min; inhibition, % at 10 µM; 360,000 compounds, 1.4% hits;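 active = inhibition of 50% or more, scaled per plate between neutral and stimulator controls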;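 also: 0% = DMSO wells given calcium and 100% = 1 mM EGTA wells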
aDG glyco act – activators of alpha-DG glycosylation, primary screen, uHTS, Pro5-aDG cells, AlphaScreen. alpha-DG glycosylation AlphaScreen (IIH6); 0% Pro5, 100% B10-LARGE cell signal. activation, % at 10 µM. 360,000 compounds, 0.22% hits. AID 624168, 2012;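 active = activation of at least 8% versus controls, or a plate z-score of at least 8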;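 also: Pro5 are CHO cells carrying HIG-tagged alpha-DG that lacks glycosylation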
NR2E3 ag-2 – inhibitors of NR2E3-RetCOR corepressor binding, primary screen, NR2E3 agonist project, biochemical, TR-FRET, GST-NR2E3, biotin-RetCOR. 320,000 compounds, 0.12% hits. AID 2300, 2010. 1536-well. Photoreceptor-specific nuclear receptor (Homo sapiens), Q9Y5X4. inhibition of corepressor binding, % at 4.78 µM;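 active = percent inhibition above the cutoff of mean plus 3 SD of all tested compounds, set per screening campaign, cut at about 20% in these data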;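 also: 0% = DMSO wells and 100% = biotin wells as full block of FRET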
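Material: NR2E3–RetCOR corepressor complex / Incubation: Compound–protein incubation for 5 h at 4 °C / Dosing: compound at 4.8 µM, single dose / Detection: time-resolved FRET / Benchmarks: high control biotin, low control 0.6% DMSO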
Jurkat NFkB inh – inhibitors of induced NF-kB luciferase reporter, primary screen, TCR NF-kB activation inhibitor project, cell-based, luminescence, uHTS | 330,000 compounds, 0.53% hits | inhibition, % at 4 µM | Jurkat, PMA/ionomycin-induced NF-kB luciferase reporter; in the data active = inhibition above about 50%
697 NFkB conf – PMA/ionomycin-induced NF-kB reporter inhibitors, 697 retest, confirmation, B-cell NF-kB inhibitor project, cell-based, luminescence, single concentration. inhibition, % at 4 µM. shares compounds with 697 NFkB inh. 2,000 compounds, 35% hits. 697 B-cell NF-kB luciferase, 16 h. AID 449746, 2010; in the data active = inhibition mostly above about 28%, no sharp cut-off; inactive = mostly below about 22%
* = called active by the depositor; i = inactive; / = no result shown. In the library only some 2.4% were active in any assay of this set; here they are far more common.

SMILES | NR2E3 ag-1 | 697 NFkB inh | MPTP block | aDG glyco act | NR2E3 ag-2 | Jurkat NFkB inh | 697 NFkB conf
CCc1nc(SCC(=O)N2c3ccccc3CC2C)c2c(C)c(C)sc2n1 (stereo not given) | 5.6 | i | 3.5 | 0.9 | -0.5 | -56.0 | i
Cc1[nH]n2cnnc2c(=O)c1Br | -16.0 | 4.0 | 1.7 | -0.2 | 4.4 | 15.0 | /
O=C(/C=C\Nc1ccccn1)c1ccc(Cl)cc1 | -82.2 | -284.2 | 2.2 | -0.2 | 0.6 | -73.0 | -238.4
CCN(C(=O)CSc1nnc(C2CC2)n1-c1ccccc1)C1CCS(=O)(=O)C1 (stereo not given) | 12.9 | -0.6 | -0.2 | 1.0 | -16.5 | -2.9 | /
Cc1nnsc1C(=O)NC1CCCc2c1cnn2-c1cc(F)cc(F)c1 (stereo not given) | 4.1 | -18.2 | -0.3 | 0.1 | -0.7 | 9.1 | /
CCc1ccc(/C=C2\SC(=S)N(CCCC(=O)Nc3ccc(C(=O)O)cc3)C2=O)cc1 | 3.8 | 72.8* | -0.4 | -0.1 | -4.5 | -11.4 | 84.3*
CCn1c(=O)cc(SCC(=O)N2CCN(c3ccccc3OC)CC2)c2ccccc21 | 37.6 | 36.3* | -1.2 | 0.0 | -7.7 | -3.8 | 9.4
O=C(/C=C/Nc1ccccc1F)c1cccs1 | -152.2 | -349.0 | 7.8 | 0.0 | 0.6 | -112.5 | -88.4
COc1ccc(-c2nc(NC(=O)c3n[nH]c(=O)c4ccccc34)sc2C)cc1 | -1.7 | i | 0.3 | 0.6 | -0.7 | -41.6 | -52.5
O=C(COC(=O)c1ccc(O)cc1)c1ccc2c(c1)OCCO2 | -69.2 | -81.7 | -0.4 | 0.1 | / | -80.1 | /
CCN1CCCC1CNC(=O)C(=O)NC (stereo not given) | -14.9 | -5.8 | -1.9 | -0.2 | 1.9 | -26.4 | /
C=CCN1C(=O)c2ccccc2NC1c1cc(Br)cs1 (stereo not given) | 10.2 | -1.4 | -1.1 | 0.1 | 1.4 | 5.3 | /
Cn1c(=O)c2[nH]c(CN3CCCCC3)nc2n(C)c1=O | -23.0 | / | 0.4 | -0.2 | / | / | /
CC(=O)CCSc1ncnc2sc(-c3ccccc3)cc12 | -108.0 | -336.3 | 0.0 | 1.0 | 0.4 | -126.1 | -163.9
CC(C)(C)OC(=O)NCc1ccc(CNC(=O)c2nc[nH]c2C(=O)NCc2ccc(CNC(=O)OC(C)(C)C)cc2)cc1 | 2.6 | -44.8 | 1.0 | 0.9 | / | 0.6 | /
CC(=O)c1ccc(NC(=O)c2cnn3ccccc23)cc1 | -73.8 | 36.4* | 0.2 | -0.4 | 2.2 | 0.4 | 17.1
Cc1cc(C(=O)Cn2nnc3ccccc3c2=O)c(C)n1Cc1cccs1 | -113.2 | -341.1 | -0.5 | -0.1 | -1.0 | -104.0 | -234.1
Cc1cc(C)nc(/N=C2\NC(=O)CC(C(=O)O)N2c2ccc(C)c(C)c2)n1 (stereo not given) | -35.6 | 7.4 | -1.1 | 0.2 | 2.0 | -5.7 | /
Cc1cc(NC(=O)c2ccc(Cl)cc2)n(-c2ccccc2)n1 | -7.8 | 12.2 | 0.2 | 0.0 | 1.6 | 1.5 | /
O=C(c1cc2nc(-c3ccccc3)cc(-c3ccccc3)n2n1)N1CCCC1 | -14.5 | 26.8 | 0.5 | 1.1 | 0.1 | 4.3 | /
COc1cccc(OC)c1C(=O)Nc1cccc(S(=O)(=O)Nc2ccccc2Cl)c1 | -3.5 | -1.8 | -0.6 | 0.1 | / | 2.8 | /
CN(CC(=O)NNC(=O)CNC(=O)c1cccs1)S(=O)(=O)c1ccc(Cl)cc1 | 4.4 | 11.5 | -2.9 | -0.3 | -0.2 | -9.0 | /
CCN1C(=O)c2cccc3c(S(=O)(=O)Nc4ccccn4)ccc1c23 | -22.4 | 58.3* | 1.0 | -0.1 | -2.9 | 3.5 | 54.4*
